High-throughput results deposited in PubChem by Sanford-Burnham Center for Chemical Genomics.
SENP7 block: SENP7 protease inhibitors, primary screen, biochemical, luminescence, uHTS. Sentrin-specific protease 7 (Homo sapiens), Q9BQF6. recombinant SENP7, Z-RLRGG-aminoluciferin luminescence, 40 min. inhibition, % at 5 µM. actives 1.5% (n = 330,000);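 active = inhibition above about 50% at the single test dose, limit read from the data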;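 also: plate controls were DMSO with enzyme for no effect and no enzyme buffer wells for full effect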
SENP8 block-1: human SENP8 protease inhibitors, primary screen, biochemical, fluorescence, Nedd8 protein substrate, uHTS; Sentrin-specific protease 8 (Homo sapiens), Q96LD8; recombinant SENP8; inhibition, % at 20 µM; actives 0.64% (n = 360,000); AID 602440, 2012; in the data active = inhibition mostly above about 40%, no sharp cut-off; inactive = mostly below about 27%
Target sequence (Q96LD8 whole entry, looked up): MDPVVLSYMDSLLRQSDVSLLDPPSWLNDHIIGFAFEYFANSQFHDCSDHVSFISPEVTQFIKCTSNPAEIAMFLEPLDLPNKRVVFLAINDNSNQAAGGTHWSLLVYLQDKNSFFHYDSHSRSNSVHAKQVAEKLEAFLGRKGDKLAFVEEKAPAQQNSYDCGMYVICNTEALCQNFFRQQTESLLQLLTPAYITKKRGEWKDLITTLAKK
SENP6 inh: SENP6 protease inhibitors, primary screen, biochemical, luminescence, uHTS. actives 1.8% (n = 330,000). inhibition, % at 10 µM. Recombinant SENP6 catalytic domain, aminoluciferin luminescence. AID 2599, 2010. Sentrin-specific protease 6 (Homo sapiens), Q9GZR1;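 active = inhibition above about 50% at the single tested dose, limit read from the data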;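 also: plate controls were DMSO wells with enzyme for no effect and DMSO wells lacking enzyme for full effect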
SENP1 FRET inh: human SENP1 catalytic domain inhibitors, primary screen, biochemical, FRET, uHTS; Sentrin-specific protease 1 (Homo sapiens), Q9P0U3; recombinant SENP1 catalytic domain, CyPet-SUMO1-YPet FRET cleavage; inhibition, % at 10 µM; actives 0.21% (n = 360,000); AID 624204, 2012;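 active = inhibition at least 30% at 10 µM, raw YFP signal under a set limit, fluorescence ratio 0.5 to 1.5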;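 also: 0% = enzyme with DMSO and 100% = no enzyme wells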
Target sequence (Q9P0U3 419-644 limits assumed): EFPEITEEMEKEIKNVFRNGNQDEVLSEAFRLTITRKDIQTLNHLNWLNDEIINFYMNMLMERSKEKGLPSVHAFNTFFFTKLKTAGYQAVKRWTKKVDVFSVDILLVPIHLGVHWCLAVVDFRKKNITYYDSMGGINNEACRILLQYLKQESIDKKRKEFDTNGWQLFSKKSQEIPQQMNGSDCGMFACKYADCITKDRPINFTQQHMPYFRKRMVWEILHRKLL
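Test system: recombinant human SENP1 catalytic domain, His6-tagged / Medium: pH 8 Tris buffer with EDTA, NaCl, BME, BSA, NP40, catalase / Also added: SUMO1 FRET substrate flanked by Cypet and Ypet, 25 nM / Times: 50 min reaction at room temperature / Signal: FRET, CFP and YFP emission / Control set: no-enzyme low control and enzyme-plus-DMSO high control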
SENP8 block-2: SENP8 protease inhibitors, primary screen, biochemical, luminescence; Sentrin-specific protease 8 (Homo sapiens), Q96LD8; purified SENP8, Z-RLRGG-aminoluciferin cleavage; inhibition, % at 10 µM; actives 1.2% (n = 330,000); in the data active = inhibition above about 50%
SENP1 conf: human SENP1 catalytic domain inhibitors, confirmation, biochemical, FRET endpoint, single concentration; shares compounds with SENP1 FRET inh; recombinant SENP1, CyPet-SUMO1-YPet FRET cleavage; inhibition, % at 10 µM; actives 34% (n = 520); AID 651678, 2012; in the data active = inhibition mostly above about 35%, no sharp cut-off; inactive = mostly below about 32%;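 also: 0% = enzyme with DMSO and 100% = no enzyme control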
SENP1 kinetic: human SENP1 catalytic domain inhibitors, confirmation, biochemical, kinetic FRET, single concentration. shares compounds with SENP1 FRET inh. actives 26% (n = 520). recombinant SENP1, CyPet-SUMO1-YPet FRET kinetic cleavage. inhibition, % at 10 µM; in the data active = inhibition mostly above about 32%, no sharp cut-off; inactive = mostly below about 29%;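 also: 0% = DMSO with enzyme and 100% = no enzyme substrate only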
* marks the source's active call; other numbers are inactive results; nt = not tested or not shown. Compounds with a hit are over-represented: about 2.5% of the library has one in this group of screens.

SMILES	SENP7 block	SENP8 block-1	SENP6 inh	SENP1 FRET inh	SENP8 block-2	SENP1 conf	SENP1 kinetic
COc1ccc(O)c(/C=N/n2c(-c3ccco3)csc2=Nc2cccnc2)c1	-3	-42	12	42*	-9	29*	19
O=c1cc(NCCCO)c2ccccc2o1	4	10	-7	1	-2	nt	nt
COc1cc(/C=C2\CCCc3c2nc2ccccc2c3C(=O)O)cc(Br)c1O	0	-332	-7	56*	0	97*	67*
COC(=O)c1cccc(N(C(=O)c2cnccn2)C(C(=O)NC2CCCCC2)c2cn(C)nc2C)c1 (centres undefined)	-13	13	-10	0	-10	nt	nt
CCOC(=O)N1CCN(S(=O)(=O)c2ccc(C(=O)NNc3nc4c(C)cccc4s3)cc2)CC1	4	-13	1	35*	-1	25	42*
N=c1occ(C(=O)c2cc(F)ccc2O)cc1C(=O)NC1CCCCC1	0	-12	-7	30*	5	6	13
COc1ccccc1Nc1ccc([N+](=O)[O-])cc1N	-3	26	8	49*	6	29	17
O=C1C(Cl)=C(Nc2ccccc2O)C(=O)N1CCc1ccccc1	-1	33	10	41*	4	17	15
COc1ccc(-c2c(Sc3ccccc3)c3cc(-c4ccc(OC)c(F)c4)ccc3n2C)cc1	nt	-202	nt	30*	nt	-35	4
O=C1c2ccccc2NC(c2ccc([N+](=O)[O-])cc2)N1O (centres undefined)	-7	21	-3	2	-8	nt	nt
COc1ccc2nc3ccccc3nc2c1NC(=O)c1ccc(Br)cc1	4	24	-4	92*	2	105*	60*
COc1ccc(/C=C/C(=O)O/N=C(\N)c2ccccn2)cc1OC	13	-112	5	-1	-9	nt	nt
COC(=O)c1ccc(NC(=O)C(=O)c2c[nH]c3ccccc23)cc1	21	-13	-2	-2	-16	nt	nt
COC(=O)c1c(NC(=O)c2ccccc2)sc(C(=O)c2ccccc2)c1C	3	20	1	43*	-2	24*	34*
C=CCn1c(COc2ccccc2)nc2ccccc21	6	15	7	3	-9	nt	nt
CCOc1ccc(NC(=O)/C=C/c2ccccc2)c([N+](=O)[O-])c1	14	32	-14	37*	-8	15	10
CCOC(=O)c1c(C#N)c(SCC(=O)Nc2ccc(OC)cc2)nc2c1CN(CC)CC2	1	-2	10	40*	4	20	11
CCCCc1c(-c2ccccc2F)ncn1CCc1ccccc1OC	nt	5	nt	3	nt	nt	nt
COc1cccc(CNC(=O)[C@@H]2CCCN2C(=O)[C@H]2CCCCN2)c1	nt	17	nt	1	nt	nt	nt
COc1ccccc1NC(=O)CON=C(N)CC(=O)NC1CCCCC1	-4	-2	-5	55*	-2	51*	46*
O=C(CC(=O)c1ccccc1)Nc1cccc([N+](=O)[O-])c1	nt	6	nt	-2	nt	nt	nt
CN(C(=O)CNC(=O)c1ccc(Br)o1)C1CCCCC1	-5	3	-5	0	3	nt	nt
COc1ccc2nc3ccccc3nc2c1NC(=O)c1ccc(Cl)cc1	-10	22	-5	79	-8	nt	nt
Cc1cc(C(=O)NCc2ccccc2F)c2ccccc2n1	-4	-12	-1	43*	-10	51*	41*
COc1ccccc1C1C2=C(N=c3s/c(=C/c4cccc(OCC(=O)O)c4)c(=O)n31)c1ccccc1CC2 (centres undefined)	nt	-42	nt	36*	nt	44*	21
SMILES	SENP7 block	SENP8 block-1	SENP6 inh	SENP1 FRET inh	SENP8 block-2	SENP1 conf	SENP1 kinetic
COc1cc(C(=O)Nc2ccc(C)c(S(=O)(=O)N(C)C)c2)ccc1OCC(=O)N1CCOCC1	-2	-3	-14	-4	-4	nt	nt
CC1CCC2(CC1)NC(=O)N(CC(=O)c1ccc(Cl)s1)C2=O (centres undefined)	-3	-1	-2	0	-3	nt	nt
CC(=O)n1c2ccccc2c2c1c1ccccc1n2C	-5	-9	-14	75*	-4	-13	-11
O=C1CCCc2c1cc(C(=O)Nc1ccc(Br)cn1)c(=O)n2-c1ccccc1	-5	-96	6	70*	-4	-10	-8
COc1ccc(NC(=O)c2ccccc2NC(=O)CSc2ccc(Cl)cc2)cc1	4	11	-7	-4	7	nt	nt
Clc1cc2c(nn1)Nc1ccccc1S2	0	-5	-24	31*	-2	15	12
COc1ccc(N(CC(=O)NC(C)(C)C)S(=O)(=O)c2ccccc2)cc1OC	-8	4	-10	1	-8	nt	nt
Cc1cc2nn(-c3ccccc3)nc2cc1NC(=O)c1cccs1	7	-60	14	0	-16	nt	nt
O=CNc1ccc2c(c1)Cc1cc([N+](=O)[O-])ccc1-2	nt	-4	nt	48*	nt	27	20
O=C1c2cc(CO)cc(O)c2C(=O)c2c(O[C@@H]3OC(CO)[C@@H](O)[C@@H](O)[C@@H]3O)cccc21 (some centres undefined)	-1	54*	8	43*	-5	45*	30
OCCNc1nc(Nc2cc(Cl)ccc2OC2CCCC2)nc(N2CCCC2)n1	0	11	-12	4	-8	nt	nt
Nc1cccc2c1C(=O)c1ccc(Cl)cc1C2=O	nt	36	nt	30*	nt	33	16
COc1ccc(-c2cn(Cc3ccc4c(c3)C(=O)c3ccccc3C4=O)nn2)cc1	11	16	1	-1	-7	nt	nt
COc1ccc(NC(=O)CSCC(=O)Nc2sccc2C#N)cc1	-18	0	-4	-8	7	nt	nt
Cc1ccc(C(=O)c2ccc([N+](=O)[O-])cc2)cc1	10	6	-12	1	-13	nt	nt
c1ccc(CN2CCN(C3=Nc4cccc5cccc3c45)CC2)cc1	0	27	-14	83*	-3	89*	53*
COc1ccc2c(c1)c1nc3ccccc3nc1n2Cc1ccc(OC)c(OC)c1	nt	17	nt	39*	nt	63*	52*
O=C1c2cccc3cc([N+](=O)[O-])cc(c23)C(=O)N1c1ccccc1O	-3	18	1	40*	0	18	10
COc1ccc(-c2nnc(C)c3nocc23)cc1	-1	-4	-3	37*	-2	23	21
CCC(=O)N=c1sc2c(OC)ccc(OC)c2n1C	11	-22	-4	0	-9	nt	nt
CN(C)CCN1C(=O)C(O)=C(C(=O)c2cc3ccccc3o2)C1c1ccc(N(C)C)cc1 (centres undefined)	-9	-2	-19	31*	-1	8	-5
